Compound activity: PubChem, Sanford-Burnham Center for Chemical Genomics
CCR6 antag: blocks CCL20-driven beta-arrestin recruitment at human CCR6 | P51684 | CHO-K1 CCR6 PathHunter beta-arrestin, luminescence, CCL20-stimulated | inhibition, % at 20 µM | actives 0.49% (n = 340,000) | AID 493098;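 active = compounds whose inhibition of the agonist-driven luminescence signal at 20 µM reaches about 50%, limit read from the data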;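 note: cells stimulated with CCL20 at 14 nM final; plate controls were DMSO with CCL20 for no effect and DMSO without agonist for full effect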
APJ agonist: activates the human apelin receptor APJ; actives 0.11% (n = 330,000); P35414; activation, % at 20 µM; CHO-K1 APJ PathHunter beta-arrestin, luminescence; 0% DMSO wells, 100% apelin;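 active = activation more than six SD over the plate average, tested at 20 µM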;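 note: 0% = DMSO alone and 100% = apelin-13 at 10 nM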
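Test system: CHO-K1 APJ beta-arrestin complementation cell line. Amount: cell density 1000 per well. Controls: DMSO negative, 10 nM Apelin-13 positive. Signal: luminescent beta-gal fragment complementation, chemiluminescent substrate. Read-out basis: agonist-driven arrestin binding to APJ. Timing: compound stimulation 90 min at 25 °C, detection 60 min.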
EBI2 antag: antagonists of human EBI2 receptor | inhibition, % at 5 µM | actives 0.81% (n = 360,000) | EBI2 beta-arrestin recruitment, luminescence, 7a,25-OHC stimulated; in the data active = inhibition above about 38%;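 note: enzyme fragment complementation signal reports receptor beta-arrestin coupling in cells; 0% = agonist plus DMSO wells and 100% = wells without agonist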
CXCR6 inh: CXCR6 (human) receptor inhibition; O00574; CHO-K1 PathHunter CXCR6 beta-arrestin, luminescence; inhibition, % at 20 µM; actives 0.36% (n = 360,000); AID 602244; in the data active = inhibition above about 34%, passing the limit was not always enough;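 note: antagonist mode with CXCL16 agonist at 10 nM final; 0% = 10 nM CXCL16 with DMSO and 100% = unstimulated wells without agonist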
Target sequence (O00574 whole entry, looked up): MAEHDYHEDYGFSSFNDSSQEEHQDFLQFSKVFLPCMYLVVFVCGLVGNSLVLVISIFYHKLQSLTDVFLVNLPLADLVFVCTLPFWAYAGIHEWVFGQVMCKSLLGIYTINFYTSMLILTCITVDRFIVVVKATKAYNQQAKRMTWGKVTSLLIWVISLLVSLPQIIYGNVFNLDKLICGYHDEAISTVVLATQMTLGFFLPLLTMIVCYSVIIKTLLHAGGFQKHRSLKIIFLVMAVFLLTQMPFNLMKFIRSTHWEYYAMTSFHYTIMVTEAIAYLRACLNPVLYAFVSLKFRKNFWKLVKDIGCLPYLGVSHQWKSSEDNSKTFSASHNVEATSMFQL
APJ antag: APJ receptor antagonism | P35414 | CHO-K1 APJ beta-arrestin complementation, luminescence | inhibition, % at 20 µM | actives 0.32% (n = 330,000);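 active = inhibition above about 40% at 20 µM, limit read from the data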;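 note: cells challenged with 10 nM apelin-13 agonist together with compound; plate controls were apelin-13 plus DMSO wells for no effect and DMSO wells lacking apelin-13 for full effect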
* hit, by the source's call; . = no result given. Only some compounds are listed: those with a hit (about 1.5% of all), similar ones and a draw of the others.

SMILES	CCR6 antag	APJ agonist	EBI2 antag	CXCR6 inh	APJ antag
COC(=O)c1sc(NC(=O)CN2CCN(c3cccc(Cl)c3)CC2)c(C(=O)OC)c1C	11	.	-4	0	.
CCn1cc(C=C2C(=O)c3ccccc3C2=O)c2ccccc21	51*	.	3	7	.
Cc1[nH]c2ccccc2c1C1=CC(=O)C=CC1=O	.	.	-14	70*	.
COc1cc(N=Nc2ccc(Br)cc2)cc(C=O)c1O	.	.	20	53*	.
CC1(C(=O)NC(=S)NNC(=O)c2ccncc2)CCCCC1	29	-5	3	17	35
Cc1cccc(OCc2nnc(SCC(=O)N3c4ccccc4Sc4ccc(Cl)cc43)o2)c1	7	0	23	8	-3
CCCN(CCC)CCNS(=O)(=O)c1ccc2c(c1)oc(=O)n2C	119*	-1	0	-4	3
Cc1cc(S(=O)(=O)c2ccc(Cl)cc2)nc(S(=O)(=O)c2ccc(Cl)cc2)c1C#N	.	.	-12	75*	.
O=S1(=O)C=C(Sc2nc3ccccc3s2)c2ccccc21	72*	-3	.	.	20
CCC1C(=O)C(C)(C)C(=O)OC1c1ccc([N+](=O)[O-])cc1 (stereo not drawn)	-2	.	22	-1	.
O=C(NN=Cc1cc([N+](=O)[O-])ccc1O)c1cccc2ccccc12	49	.	9	15	.
CC(C)(C)OC(=O)N1CCCN(C(=O)c2ccc(Cl)cc2)CC1	9	-2	-1	-14	13
CN(C)CC1CCC/C(=C\c2ccc(OC(=O)c3ccc(Cl)cc3)cc2)C1=O (stereo not drawn)	59*	.	10	12	.
O=C(N/N=C/c1cccc([N+](=O)[O-])c1O)c1cccs1	64*	-6	14	24	15
CCOC(=O)C1NN=C(C(=O)c2ccccc2)C1c1ccc(Cl)cc1 (stereo not drawn)	18	-4	-2	4	47*
COc1cc(/C=C2/C(=O)N(c3ccc([N+](=O)[O-])cc3)N=C2N2CCOCC2)ccc1O	55*	-3	6	37	32
C/C(=N/Nc1cc(-c2ccccc2)nc(-c2ccccc2)n1)c1ccc(O)cc1	-8	-1	60*	15	-18
CC(=O)c1cccc(-c2ccnc3c2CC(C(=O)Nc2cccc(NS(C)(=O)=O)c2)O3)c1 (stereo not drawn)	.	.	-2	0	.
O=C(NCc1ccccn1)c1cccc(S(=O)(=O)N2CCCCC2)c1	2	-3	-8	9	-8
COc1ccc(NC(=O)CN2CCN(S(=O)(=O)c3ccc(Cl)cc3)CC2)cc1Cl	10	2	38*	-8	-15
Cc1nc(NNC(=O)c2ccc([N+](=O)[O-])cc2)cc(-c2ccccc2)n1	58*	0	2	29	-9
CCCCN1C(=O)C(CC(=O)NCCCN(C)C)CC(C(=O)N2CCCCCC2)=C1C (stereo not drawn)	.	.	-8	4	.
Cc1ccc(-c2cc(-c3ccc(Cl)cc3)c(C#N)c(N)n2)o1	86*	-4	-1	8	-19
OC(CNCCc1ccc(C(F)(F)F)cc1)COC(c1ccccc1)c1ccccc1 (stereo not drawn)	60*	-1	20	32	-27
CCCCN1C(=O)C(=Nc2cccc3cnccc23)c2ccccc21	57*	-6	21	23	5
SMILES	CCR6 antag	APJ agonist	EBI2 antag	CXCR6 inh	APJ antag
CCC(=O)NC(c1ccc(C)cc1)c1cc(Cl)c2cccnc2c1O (stereo not drawn)	56*	-4	32	12	26
CCc1nnc(NC(=O)C(c2ccccc2)c2ccccc2)s1	6	0	-7	10	20
OC(c1ccc(F)c(F)c1)c1nc(-c2cccc3cccnc23)cs1 (stereo not drawn)	.	.	-6	-1	.
CC(NC(=O)CCNS(=O)(=O)c1cccc2nonc12)c1ccccc1 (stereo not drawn)	-11	1	0	-1	7
O=C(NCc1cccnc1)/C(=C/c1ccc(-c2ccc(Cl)cc2)o1)S(=O)(=O)c1ccccc1	49	-2	54*	26	36
CCC1CCCCN1CCCNC(=O)c1ccc2c(c1)c(C)c(C)n2C (stereo not drawn)	-4	4	0	1	18
Nc1c(Cl)cc2c(c1Br)Cc1ccccc1-2	0	.	-4	-7	.
CCOc1cccc2sc(N(CCCN(C)C)C(=O)c3ccc(S(=O)(=O)N4CCc5ccccc5C4)cc3)nc12	10	9	2	6	-35
CCCOc1cccc(-c2cc(C(=O)N/N=C/c3cccnc3)c3ccccc3n2)c1	-6	2	1	10	-46
CC(=O)Oc1oc(-c2ccccc2)nc1/C=N/c1ccccn1	51*	-3	-12	21	26
CCOC(=O)CSC1=NC(=O)/C(=C/c2ccc(OC)cc2)S1	54*	5	6	39	-1
CCN1C/C(=C\c2cccc([N+](=O)[O-])c2)C(=O)/C(=C/c2cccc([N+](=O)[O-])c2)C1	73*	.	40	31	.
O=C(CCc1ccccc1)NNC(=S)NC(=O)c1ccccc1	69*	-3	-3	26	24
COC(C(=O)N/N=C(\C)c1ccc(O)cc1)c1ccccc1 (stereo not drawn)	-2	-1	-1	-5	-5
COc1cc(OC)c(-c2c3cc(O)c(=O)cc-3oc3cc(O)c(O)cc23)cc1OC	64*	-6	1	32	29
COCCCn1c(SCc2cccc(C(F)(F)F)c2)nc2cc(OC)c(OC)cc2c1=N	17	-1	57*	2	13
Cc1[nH]c2ccccc2c1/C=N/Nc1ccccc1[N+](=O)[O-]	39	-8	6	29	43*
O=C(/C=C/c1ccc(O)c(O)c1)c1ccccc1O	52*	-4	6	22	43*
O=[N+]([O-])c1ccc(Br)c(CN2CCN(c3ncc(Cc4ccccc4)cn3)CC2)c1	.	.	11	.	.
CC[n+]1c(/C=C/c2ccc(N(C)C)cc2)ccc2ccccc21	55*	.	8	39	.
Oc1ccccc1-c1nnc(COc2ccc(Cl)cc2Cl)o1	14	-3	1	20	0
CC(C)C[C@H](N)c1nnc(S(=O)(=O)Cc2ccc(F)cc2)o1	35	-1	-9	42*	14
CCCCCCCCN1C(=O)[C@H](CC(=O)NCCCN2CCCC2=O)C[C@@]2(C(=O)OC)CC(C)(C)CC=C12	.	.	9	.	.
N#CC(C#N)=c1ccc2c(c1)NC1(CCCCC1)N=2	54*	-6	6	27	28
Cc1ccccc1NC1=C/C(=N\S(=O)(=O)c2cccs2)c2ccccc2C1=O	56*	-2	19	32	7
COc1ccc(CC2=CC(=O)c3ccccc3C2=O)cc1	38	5	23	41*	20
Cc1cc(C)c2nc(SCC(=O)N3CC(=O)Nc4ccccc43)c(C#N)cc2c1	-2	-1	49*	8	-27
CCN(CC)c1ccc2c(c1)oc(=O)c1c(Cl)cc(=O)oc12	47	0	62*	60*	31
